We go through twelve compounds from ChEMBL document CHEMBL1144203, “Synthesis and antiviral evaluation of acyclic azanucleosides developed from sulfanilamide as a lead structure” (Bioorg Med Chem, 2008).

Data set [1] in a line: Cytotoxicity against CRFK cells assessed as decrease in cell viability by MTS assay. Type of data set: cell-based, Felis catus. The settings on record: cat. The procedure, abridged:
(§1)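 Uninfected host cells were exposed to compound. CC50 was taken as the concentration giving a 50% fall in cell viability, measured by a colorimetric formazan-based MTS assay.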
(Tetrazolium assays rely on reduction of a dye to a coloured formazan, in cell work by metabolically active cells.)

Data set [2] relates to MDCK. Nature of the data set: Cytotoxicity against MDCK cells assessed as decrease in cell viability upto 100 uM by MTS assay. The note with it: dog. Type of data set: cell-based, Canis lupus familiaris.
Data set [3] concerns HEL. Nature of the data set: Cytotoxicity against HEL cells assessed as decrease in cell viability upto 100 uM by MTS assay. It is filed as cell-based. The settings on record: human.
The subject of data set [4] is HeLa. The data set can be described thus: Cytotoxicity against human HeLa cells assessed as decrease in cell viability upto 100 uM by MTS assay. It is filed as functional, cell-based. The procedure, abridged: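 Uninfected HeLa host cells were tested up to 100 μM. CC50 is the concentration causing a 50% drop in cell viability by colorimetric formazan-based MTS assay. Alternatively, MCC is the minimal concentration giving microscopically detectable alteration of normal cell morphology.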

Data set [5] concerns Human respirovirus 3. Nature of the data set: Antiviral activity against Parainfluenza 3 virus infected in Vero cells assessed as inhibition of virus-induced cytopathic effect at 100 uM by MTS assay. It is filed as functional, organism-based. The procedure, abridged: (§2)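 Vero cell monolayers were infected with the virus in cell-based CPE assays. EC50 is the concentration giving 50% inhibition of virus-induced cytopathic effect, scored visually or by MTS formazan colorimetric cell-viability read-out. The highest concentration tested was 100 μM for most compounds and lower for a few.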
(In general: Protection from cytopathic effect is a common read-out in antiviral testing.)

For data set [6], the system named is Mammalian orthoreovirus 1. Nature of the data set: Antiviral activity against Reovirus1 infected in Vero cells assessed as inhibition of virus-induced cytopathic effect at 100 uM by MTS assay. It is filed as functional, organism-based. The procedure, abridged:
as §2

The test system of data set [7] is Sindbis virus. Nature of the data set: Antiviral activity against Sindbis virus infected in Vero cells assessed as inhibition of virus-induced cytopathic effect at 100 uM by MTS assay. Type of data set: functional, organism-based. The method in brief:
as §2

Data set [8] relates to Feline coronavirus. The data set can be described thus: Antiviral activity against feline coronavirus infected in CRFK cells assessed as inhibition of virus-induced cytopathic effect at 100 uM by MTS assay. It is filed as functional, organism-based.
In data set [9] the test system is Felid alphaherpesvirus 1. The data set can be described thus: Antiviral activity against feline herpes virus infected in CRFK cells assessed as inhibition of virus-induced cytopathic effect at 100 uM by MTS assay. Type of data set: functional, organism-based.
The subject of data set [10] is Human alphaherpesvirus 1. The data set can be described thus: Antiviral activity against HSV1 virus infected in HEL cells assessed as inhibition of virus-induced cytopathic effect at 100 uM by MTS assay. It is filed as functional, organism-based.
In data set [11] the test system is Human alphaherpesvirus 2. The data set can be described thus: Antiviral activity against HSV2 virus infected in HEL cells assessed as inhibition of virus-induced cytopathic effect at 100 uM by MTS assay. Type of data set: functional, organism-based.
For data set [12], the system named is Coxsackievirus B4. Nature of the data set: Antiviral activity against Coxsackievirus B4 infected in HeLa cells assessed as inhibition of virus-induced cytopathic effect at 100 uM by MTS assay. Type of data set: functional, organism-based. The procedure, abridged:
(§3)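 HeLa cells were infected with the virus, and compounds were tested up to 100 μM. EC50 is the concentration that halves virus-induced cytopathic effect, read by visual CPE scoring or by MTS formazan colorimetric viability measurement.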

Data set [13] relates to Respiratory syncytial virus. The data set can be described thus: Antiviral activity against respiratory syncytial virus infected in HeLa cells assessed as inhibition of virus-induced cytopathic effect at 100 uM by MTS assay. It is filed as functional, organism-based. The method in brief:
as §3

Data set [14] has as its system Coxsackievirus B4. Nature of the data set: Antiviral activity against Coxsackievirus B4 infected in Vero cells assessed as inhibition of virus-induced cytopathic effect at 100 uM by MTS assay. Type of data set: functional, organism-based. The procedure, abridged: as §2
The subject of data set [15] is Punta Toro virus. The data set can be described thus: Antiviral activity against Punta Toro virus infected in Vero cells assessed as inhibition of virus-induced cytopathic effect at 100 uM by MTS assay. It is filed as functional, organism-based. The procedure, abridged: as §2
Data set [16] in a line: Cytotoxicity against MDCK cells assessed as alteration in cell morphology by MTS assay. It is filed as cell-based, Canis lupus familiaris. The settings on record: dog. The method in brief: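 Uninfected host cells were exposed to compound and examined under the microscope. MCC was the minimal compound concentration causing a microscopically detectable change in normal cell morphology.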

A short description of data set [17]: Cytotoxicity against MDCK cells assessed as decrease in cell viability by MTS assay. The settings on record: dog. It is filed as cell-based, Canis lupus familiaris. The method in brief: as §1
Data set [18] can be described thus: Cytotoxicity against CRFK cells assessed as decrease in cell viability upto 100 uM by MTS assay. Type of data set: cell-based, Felis catus. The note with it: cat.

Molecules are shown by their SMILES. Calls of active or inactive are those of the source. No cut-off for these calls is given here.

For the compound `Cc1cn(CN(CCOC(=O)C(C)(C)C)S(=O)(=O)c2ccc([N+](=O)[O-])cc2)c(=O)[nH]c1=O`, the CC50 in data set [1] amounted to 53 µM. Moreover, the Activity entry in [2] and in data set [3] was “Not Active” throughout. For the same compound, the outcome in data set [4], in [5], in data set [6], in data set [7], in [8] and in data set [9] was inactive. Besides, the outcome in data set [10], in data set [11], in data set [12], in [13], in data set [14] and in data set [15] was inactive.
Turning to `CC(N)C12CC3CC(CC(C3)C1)C2` (stereo unspecified) [RIMANTADINE], in [16], the MCC is over 100 µM. The CC50 in data set [17] was over 100 µM.
Turning to `CC(C)(C)C(=O)OCCN(Cn1ccc(=O)[nH]c1=O)S(=O)(=O)c1ccccc1N`, the Activity entry in data set [2], in [18] and in [3] was “Not Active” in each case. Besides, the result in data set [4], in data set [5], in [6], in data set [7], in data set [8] and in data set [9] was inactive. In addition, the outcome in [10], in data set [11], in data set [12], in [13], in [14] and in data set [15] was inactive.
For `Cc1cn(CN(CCOC(=O)C(C)(C)C)S(=O)(=O)c2cccc([N+](=O)[O-])c2)c(=O)[nH]c1=O`, the Activity result in data set [2], in [18] and in data set [3] was “Not Active” throughout. In addition, the result in data set [4], in [5], in [6], in data set [7], in data set [8] and in [9] was inactive. The outcome in [10], in [11], in data set [12], in [13], in [14] and in [15] was inactive.
For the compound `Cc1cn(CN(CCOC(=O)C(C)(C)C)S(=O)(=O)c2cccc(N)c2)c(=O)[nH]c1=O`, the Activity result in data set [2], in data set [18] and in data set [3] was “Not Active” each time. Further, the outcome in data set [4], in data set [5], in [6], in data set [7], in [8] and in data set [9] was inactive. Also, the outcome in [10], in [11], in [12], in [13], in data set [14] and in data set [15] was inactive.
On to `Cc1cn(CN(CCOC(=O)C(C)(C)C)S(=O)(=O)c2ccc(N)cc2)c(=O)[nH]c1=O`, for which the Activity entry in data set [2], in data set [18] and in data set [3] was “Not Active” throughout. Also, the outcome in data set [4], in [5], in data set [6], in data set [7], in [8] and in data set [9] was inactive. Besides, the outcome in [10], in [11], in data set [12], in [13], in data set [14] and in data set [15] was inactive.
Consider `CC(C)(C)C(=O)OCCN(Cn1ccc(=O)[nH]c1=O)S(=O)(=O)c1cccc([N+](=O)[O-])c1`, for which the Activity result in data set [2], in data set [18] and in data set [3] was “Not Active” each time. For the same compound, the result in data set [4], in [5], in data set [6], in data set [7], in data set [8] and in [9] was inactive. Also, the outcome in data set [10], in [11], in data set [12], in [13], in data set [14] and in data set [15] was inactive.
As for `CC(C)(C)C(=O)OCCN(Cn1cc(F)c(=O)[nH]c1=O)S(=O)(=O)c1ccc(N)cc1`, the Activity entry in data set [2], in data set [18] and in data set [3] was “Not Active” throughout. For the same compound, the outcome in data set [4], in [5], in data set [6], in data set [7], in [8] and in [9] was inactive. Further, the result in data set [10], in [11], in data set [12], in data set [13], in data set [14] and in [15] was inactive.
Take `CC(=O)Nc1ccc(S(=O)(=O)N(CCOC(=O)C(C)(C)C)Cn2cc(F)c(=O)[nH]c2=O)cc1`: the Activity entry in [2], in data set [18] and in data set [3] was “Not Active” throughout. For the same compound, the result in data set [4], in [5], in [6], in data set [7], in data set [8] and in data set [9] was inactive. The outcome in data set [10], in data set [11], in [12], in [13], in data set [14] and in data set [15] was inactive.
Turning to `CCOC(=O)C1=C[C@@H](OC(CC)CC)[C@H](NC(C)=O)[C@@H](N)C1` [OSELTAMIVIR], in data set [16], the MCC is over 100 µM. Also, the CC50 in data set [17] is over 100 µM.
For the compound `CC(C)(C)C(=O)OCCN(Cn1ccc(=O)[nH]c1=O)S(=O)(=O)c1ccc([N+](=O)[O-])cc1`, the CC50 in [1] was found to be 49 µM. Besides, the Activity result in [2] and in [3] was “Not Active” each time. For the same compound, the result in data set [4], in data set [5], in data set [6], in data set [7], in data set [8] and in [9] was inactive. The result in data set [10], in [11], in [12], in data set [13], in [14] and in data set [15] was inactive.
With `NC12CC3CC(CC(C3)C1)C2` [AMANTADINE], in [16], the MCC was over 100 µM. The CC50 in [17] was over 100 µM.

The CC50 is the concentration giving 50% cytotoxicity.
